# From ChEMBL document CHEMBL1151695, “Design, synthesis and preliminary pharmacological evaluation of new analogues of DM232 (unifiram) and DM235 (sunifiram) as cognition modulators” (Bioorg Med Chem, 2008)
# Key:
# Mus musculus [1] = test: Effect on passive avoidance in mouse assessed as latency time to enter dark room in training session at 0.01 mg/kg, ip treated 20 mins before training session; type: functional; details: route intraperitoneal
# In short: (§1)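 Same step-through passive avoidance without scopolamine. Punishment is a 40 cm fall into 10 °C water on entering the dark room. Mice not entering within 60 s at training were excluded. Compound given ip at 1:10 dilution steps, 20 min before training, in saline or saline/DMSO 4:1. Controls received an extra saline injection right after training. Latency to enter the dark room recorded at training and at next-day retention.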
# Mus musculus [2] = species on record: Mus musculus; test: Toxicity in mouse assessed as spontaneous motility and inspection activity after 5 mins by hole board test; type: organism-based; details: in vivo
# In short: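 Hole-board: 40 cm square plane with 16 holes of 3 cm, arranged 4×4. Each mouse placed centrally and free to move for […]. Photocells counted locomotion (spontaneous motility) and hole exploration, both as counts in 5 min. Compared with saline-treated mice.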
# Mus musculus [3] = test: Antiamnesic activity in scopolamine-induced mouse assessed as latency time to enter dark room in retention session at 0.001 mg/kg, ip treated 20 mins before training session by passive avoidance test; type: functional; details: route intraperitoneal
# In short: (§2)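 Step-through passive avoidance in mice: lit and dark compartments joined by a guillotine door. Entering the dark side drops the mouse 40 cm into 10 °C water, a non-painful punishment. Mice not entering within 60 s at training were excluded. Compound given ip at 1:10 dilution steps […], 20 min before training. Vehicle was saline or saline/DMSO 4:1. Scopolamine 1.5 mg/kg ip immediately after punishment. Retention tested next day. MED is the lowest dose reversing amnesia.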
# Mus musculus [4] = test: Effect on passive avoidance in mouse assessed as latency time to enter dark room in retention session at 0.01 mg/kg, ip treated 20 mins before training session; type: functional; details: route intraperitoneal; in short: as §1
# Mus musculus [5] = species on record: Mus musculus; test: Effect on passive avoidance in mouse treated 20 mins before training session; type: functional; details: read-out: MED; in short: as §1
# Mus musculus [6] = test: Antiamnesic activity in ip dosed mouse assessed as reversal of scopolamine-induced memory loss treated 20 mins before training session by passive avoidance test; type: functional; details: read-out: MED; in short: as §2
# Mus musculus [7] = species on record: Mus musculus; test: Toxicity in mouse assessed as motor coordination after 45 mins by rotarod test; type: organism-based; details: in vivo, 0.75 h
# In short: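 Rota-rod: rod 30 cm long, 15 cm above the base, split into five sections, rotating at 16 rpm. Falls counted over 30 s. Mice with fewer than 3 or more than 6 falls in the pretest were rejected. Performance measured at pretest and 15, 30 and 45 min after test start. Compared with saline-treated mice.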
# Mus musculus [8] = test: Antiamnesic activity in scopolamine-induced mouse assessed as latency time to enter dark room in training session at 0.001 mg/kg, ip treated 20 mins before training session by passive avoidance test; type: functional; details: route intraperitoneal; in short: as §2
# Mus musculus [9] = test: Antiamnesic activity in scopolamine-induced mouse assessed as latency time to enter dark room in retention session at 30 mg/kg, ip treated 20 mins before training session by passive avoidance test; type: functional; details: route intraperitoneal
# In short: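 Mouse step-through passive avoidance in a two-compartment box (lit and dark, guillotine door); entry into the dark side is punished by a fall from 40 cm into a 10 °C water bath. Drug given ip 20 min before training. Scopolamine 1.5 mg/kg given immediately after training. Retention tested the next day, read as latency to enter the dark room. Mice not entering within 60 s at training were excluded.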
# Mus musculus [10] = test: Antiamnesic activity in scopolamine-induced mouse assessed as latency time to enter dark room in training session at 30 mg/kg, ip treated 20 mins before training session by passive avoidance test; type: functional; details: route intraperitoneal
SMILES,Activity (Mus musculus [1]),Activity (Mus musculus [2]),Activity (Mus musculus [3]),Activity (Mus musculus [4]),minimal effective dose (Mus musculus [5]),minimal effective dose (Mus musculus [6]),Activity (Mus musculus [7]),Activity (Mus musculus [8]),Activity (Mus musculus [9]),Activity (Mus musculus [10])
O=C1CCC2CN(S(=O)(=O)c3ccc(F)cc3)CCN12 (centres undefined) [UNIFIRAM],15.4 s,Non-toxic,104.4 s,131.6 s,0.01 mg/kg,1 µg/kg,Non-toxic,19.7 s,,
NC(=O)CN1CCCC1=O [PIRACETAM],,,,,,30000 µg/kg,,,108.8 s,17.6 s
CCC(=O)N1CCN(C(=O)c2ccccc2)CC1 [SUNIFIRAM],18.1 s,Non-toxic,91.5 s,126.7 s,0.01 mg/kg,1 µg/kg,Non-toxic,20.5 s,,
